Four molecules from ChEMBL document CHEMBL2440094, “Thiazolidinone-peptide hybrids as dengue virus protease inhibitors with antiviral activity in cell culture” (J Med Chem, 2013) can be followed below.

Calls of active or inactive are those of the source. The calls are words filed in the database; no cut-off is given here.

A short description of data set [1]: Inhibition of Dengue virus NS2B-NS3 protease expressed in Escherichia coli BL 21 (DE3) using Abz-Nle-Lys-Arg-Arg-Ser-3-(NO2)Tyr as substrate assessed as enzyme-inhibitor complex by Cornish-Bowden plot analysis. To be noted: in the assay text read “Dixon plot” for “Cornish-Bowden plot”. In outline:
(§1)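 DEN2 NS2B–NS3 FRET assay run at inhibitor 0–6 μM (prior-series compounds 5–50 μM) and substrate 50, 100, 150 and 200 μM, in triplicate, with inner-filter correction. Ki from Dixon plots (1/v vs [I]) and Ki′ from Cornish-Bowden plots (S/v vs [I]). Inhibition mode assigned from these plots.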

Data set [2] has as its system Dengue virus. The data set can be described thus: Inhibition of Dengue virus NS2B-NS3 protease expressed in Escherichia coli BL 21 (DE3) using Abz-Nle-Lys-Arg-Arg-Ser-3-(NO2)Tyr as substrate at 50 uM after 15 mins.
Data set [3] in a line: Permeability of the compound by PAMPA. It counts as ADME. To be noted: read-out: permeability. In outline:
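PAMPA with precoated trilayer lipid/oil/lipid membranes, donor wells holding 200 μM compound in PBS pH 7.4 (2% DMSO final), in triplicate. Incubated 5 h at room temperature. Donor and acceptor concentrations determined by UV plate reader or HPLC-UV against calibration curves. Pe and mass retention R calculated.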

Data set [4] has as its system dengue virus type 2. Kind of data set: Antiviral activity against Dengue virus 2 infected in human Huh-7 cells assessed as inhibition of virus-induced plaque formation at 50 uM after 48. Format: functional, organism-based. In outline: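 Huh-7 cells seeded in 12-well plates and pretreated with compound (50 μM) for 4 h. Infected for 1 h with dengue reporter virus (MOI 5) in the presence of compound, then medium replaced with compound-containing DMEM. Supernatant harvested at 48 h and filtered. Titer determined by plaque assay on Vero cells. Mean ± SD of three independent experiments.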

For data set [5], the target named is Prothrombin (Homo sapiens) (UniProt P00734). Kind of data set: Inhibition of thrombin (unknown origin) using Boc-Val-Pro-Arg-AMC as substrate at 25 uM after 10 mins by continuous fluorimetric assay. In outline: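 Thrombin (10 nM) preincubated 15 min with inhibitor (25 μM final) in 50 mM Tris-HCl pH 7.5, 150 mM NaCl, 0.05% Tween 20. Boc-Val-Pro-Arg-AMC then added to 50 μM (Km 16 μM). Fluorescence (ex 355 nm, em 460 nm) followed for 10 min as slope. Triplicate; percent inhibition versus no-inhibitor control.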

Data set [6] concerns Dengue virus. The data set can be described thus: Mixed type inhibition of Dengue virus NS2B-NS3 protease expressed in Escherichia coli BL 21 (DE3) using Abz-Nle-Lys-Arg-Arg-Ser-3-(NO2)Tyr as substrate by Cornish-Bowden plot analysis. In outline:
as §1

In data set [7] the test system is dengue virus type 2. Kind of data set: Antiviral activity against Dengue virus 2 infected in human Huh-7 cells assessed as inhibition of viral replication after 48 hrs by luciferase reporter gene assay. It counts as functional, organism-based. To be noted: Huh-7, 48 h. The gist of the method:
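Huh-7 cells seeded 5000/well, incubated overnight at 37 °C, then given compound (1.56–50 μM final, 2-fold series in DMEM with 10% FCS). Dengue 2 renilla luciferase reporter virus (MOI 10) added 4 h later. After 48 h at 37 °C, cells lysed and renilla luminescence read with coelenterazine. At least four wells per concentration, expressed relative to DMSO control. EC50 by nonlinear regression.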
On the technique in general: Reporter assays use an easily measured gene product as a stand-in for the process of interest.

Data set [8] in a line: Inhibition of Dengue virus NS2B-NS3 protease expressed in Escherichia coli BL 21 (DE3) using Abz-Nle-Lys-Arg-Arg-Ser-3-(NO2)Tyr as substrate assessed as enzyme-substrate-inhibitor complex by Cornish-Bowden plot analysis. In outline: as §1
The subject of data set [9] is Huh-7. The data set can be described thus: Cytotoxicity against human HuH7 cells at >100 uM after 48 hrs by firefly reporter assay. It counts as cell-based. Conditions: huh-7, 48 h. The gist of the method: (§2)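 Uninfected Huh-7 cells stably expressing firefly luciferase, seeded 5000/well and incubated overnight at 37 °C. Compound added at 1.56–50 μM, plus 100, 200 and 400 μM, then incubated as for infected cells (further 48 h after the 4 h point). Firefly luminescence read with 70 μM luciferin and 2 mM ATP. Mean of three wells as percent of DMSO control.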

Another data set relates to West Nile virus. Kind of data set: Inhibition of West Nile virus NS2B-NS3 protease expressed in Escherichia coli BL 21 (DE3) using Abz-Gly-Leu-Lys-Arg-Gly-Gly-3-(NO2)Tyr as substrate at 50 uM after 15 mins.
In data set [10] the test system is Huh-7. Kind of data set: Cytotoxicity against human HuH7 cells at <50 uM after 48 hrs by firefly reporter assay. It counts as cell-based. To be noted: huh-7, 48 h. The gist of the method: as §2
Data set [11] can be described thus: Inhibition of Dengue virus NS2B-NS3 protease expressed in Escherichia coli BL 21 (DE3) using Abz-Nle-Lys-Arg-Arg-Ser-3-(NO2)Tyr as substrate after 15 mins.
Data set [12] can be described thus: Solubility of the compound in PBS buffer. Format: physicochemical.
For data set [13], the system named is Huh-7. Kind of data set: Cytotoxicity against human HuH7 cells at 50 uM after 48 hrs by firefly reporter assay. Conditions: huh-7, 48 h. It counts as cell-based. The gist of the method: as §2
Data set [14] concerns Dengue virus. Kind of data set: Uncompetitive inhibition of Dengue virus NS2B-NS3 protease expressed in Escherichia coli BL 21 (DE3) using Abz-Nle-Lys-Arg-Arg-Ser-3-(NO2)Tyr as substrate by Cornish-Bowden plot analysis. The gist of the method:
as §1

Data set [15] relates to Dengue virus. Kind of data set: Displacement of aprotinin from Dengue virus NS2B-NS3 protease expressed in Escherichia coli BL 21 (DE3) by tryptophan fluorescence quenching assay. The gist of the method:
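Tryptophan quenching assay: DEN protease (4 μM) incubated with inhibitor at 0–50 μM, and also with inhibitor (50 μM) plus aprotinin (10 μM). Enzyme and aprotinin autofluorescence measured as negative control. Fluorescence read at ex 280 nm, em 330 nm; triplicate.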

In data set [16] the test system is Dengue virus. The data set can be described thus: Competitive inhibition of Dengue virus NS2B-NS3 protease expressed in Escherichia coli BL 21 (DE3) using Abz-Nle-Lys-Arg-Arg-Ser-3-(NO2)Tyr as substrate by Cornish-Bowden plot analysis. The gist of the method: as §1

As a reminder, the Ki is a dissociation constant, usually derived from enzyme kinetics or from competition with a known ligand. What is called inhibition is the drop in the measured response relative to a control, in per cent. As a reminder, the EC50 is the concentration giving half of the maximal effect. Broadly, the IC50 is the concentration at which inhibition is half-maximal. A higher IC50 goes with lower potency. Turning to `CCCC[C@H](NC(=O)[C@H](CCCCN)NC(=O)[C@H](CCCNC(=N)N)NC(=O)c1ccc(/C=C2\SC(=S)N(C3CCCCC3)C2=O)cc1)C(N)=O`, the Ki in data set [1] came to 9.3 µM; in data set [8], 4.4 µM. Besides, the inhibition in the data set with Dengue virus [2] amounted to 99.2%; in data set [5], 14.2%; with West Nile virus it was 96.9%. Moreover, the Papp in [3] came to 1.82 ×10⁻⁶ cm/s. Also, the inhibition result with dengue virus type 2 [4] and in the data set on Dengue virus [6] was “Active” throughout. Also, the half-maximal effective concentration (EC50) with dengue virus type 2 [7] was 16.7 µM. The Activity result was “Toxic” with Huh-7 [9] and “Non-toxic” with Huh-7 [10]. The same molecule showed a concentration for half-maximal inhibition (IC50) in data set [11] of 6.1 µM.
Regarding `CCCC[C@H](NC(=O)[C@H](CCCCN)NC(=O)[C@H](CCCNC(=N)N)NC(=O)c1ccc(/C=C2\SC(=S)N(CCc3ccccc3)C2=O)cc1)C(N)=O`, the results for the Ki in data set [1] and in data set [8] were 13.6 µM and 5.1 µM, respectively. For the same molecule, the inhibition with Dengue virus [2] was determined as 99.6%; in data set [5], 6.2%; in the data set with West Nile virus, 98.3%. Also, in [12], the solubility entry is listed as “Insoluble”. The inhibition result in the data set on Dengue virus [6] was “Active”. Besides, the EC50 in the data set with dengue virus type 2 [7] was found to be 25.6 µM. Moreover, the Activity result with Huh-7 [10] is “Non-toxic”. This molecule gave a half-inhibitory concentration (IC50) in [11] of 7.7 µM.
As to `CCCC[C@H](NC(=O)[C@H](CCCCN)NC(=O)[C@H](CCCNC(=N)N)NC(=O)c1ccc(/C=C2\SC(=S)N(Cc3ccc(Cl)cc3)C2=O)cc1)C(N)=O`, the Ki in data set [1] was above 10 µM; in data set [8], 8.6 µM. Further, the inhibition in the data set with Dengue virus [2] stood at 100%; in [5], 13.3%; with West Nile virus it was 100%. Further, the inhibition result in the data set with dengue virus type 2 [4] and in the data set on Dengue virus [14] was “Active” each time. Also, the results for the Activity entry in the data set on Huh-7 [13] and in the data set on Huh-7 [10] were “Toxic” and “Non-toxic”, respectively. Besides, the solubility result in data set [12] is “Insoluble”. Moreover, the EC50 in the data set on dengue virus type 2 [7] turned out to be 31.5 µM. Further, the IC50 in data set [11] was above 10 µM.
`CCCC[C@H](NC(=O)[C@H](CCCCN)NC(=O)[C@H](CCCNC(=N)N)NC(=O)c1ccc(/C=C2\SC(=O)N(CCc3ccccc3)C2=O)cc1)C(N)=O`: the inhibition constant Ki in [1] was 1.8 µM; in [8], above 10 µM. Moreover, the inhibition in the data set with Dengue virus [2] was 96.8%; in the data set on Dengue virus [15], “Dose-dependent effect”; in data set [5], 15.3%; in the data set on West Nile virus, 57.8%. Moreover, the Papp in [3] was found to be 0.82 ×10⁻⁶ cm/s. In addition, in the data set on Dengue virus [16], the inhibition result is “Active”. For the same molecule, the EC50 in the data set with dengue virus type 2 [7] amounted to 37.2 µM. For the same molecule, the Activity entry with Huh-7 [10] was “Non-toxic”. The molecule further had an IC50 in data set [11] of 3.5 µM.
